# High-throughput results: PubChem, several laboratories
# Shown are actives, neighbours in structure and some others; about 2.3% of the full set was active somewhere.
# Glyco luc inh – N-linked glycosylation inhibition. D54 ERlucT glycosylation luciferase reporter, 24 h; percent of 100 nM tunicamycin response. reporter increase, % at 12.5 µM. 0.23% of 360,000 active. AID 588692;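 active means mean luciferase reporter signal, scaled so untreated is 0 and the glycosylation-blocking control 100, at or above a set limit in every replicate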;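 further: luciferase carries N-glycosylation sites so blocking glycosylation raises the light; 0% = median of neutral control wells and 100% = median of 100 nM tunicamycin wells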
# Arr AP2 block – blocks beta-arrestin peptide binding to AP2 adaptin | FITC-arrestin peptide / GST-AP2 beads, flow cytometry; AP2 beta2 appendage carries R879A mutation | inhibition, % at 10 µM | 0.31% of 340,000 active;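 active means inhibition above a set limit, near 3 SD of compounds lacking own fluorescence, cut at about 54% in these data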;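 further: plate controls were DMSO wells for no effect and 5 µM unlabelled arrestin peptide for full effect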
#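 System: GST-AP2 R879A glutathione beads | Also added: FITC-arrestin peptide, 50 nM | Times: 12 min plus 1 h, RT | Signal: Bead flow cytometry, FITC channel | Buffer or medium: PBS with 0.05% Tween 20 and 0.1% BSA | Read-out basis: Percent drop in bead-associated FITC signal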
# HIV Env fusion – HIV envelope-mediated fusion inhibition; HeLa-JRFL Env/CEM21 cell fusion, luciferase; inhibition, % at 12.3 µM; 1.1% of 360,000 active; AID 651610;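 active means mean replicate inhibition score of at least 50 and every replicate individually at or above 50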;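 further: 0% = plate neutral controls and 100% = maraviroc near 300 nM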
# PAX8 reporter – inhibitors of PAX8 transcriptional activity in RMG-I cells | RMG-I TPO-luciferase reporter, SteadyGlo, 24 h | inhibition, % at 12.6 µM | 1.2% of 360,000 active | AID 652154;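 active means mean replicate inhibition at least 60% with every replicate also reaching 60%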;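 further: luciferase light reporting Pax8 driven TPO promoter activity; plate controls were median of neutral control wells for no effect and mitoxantrone controls for full effect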
# Rtt109 Vps75 – inhibitors of Candida albicans Rtt109/Vps75 histone acetyltransferase | purified Rtt109/Vps75, ThioGlo CoA-SH fluorescence, 4 h | Q5AAJ8 | AID 540336 | inhibition, % at 34.9 µM | 0.16% of 330,000 active;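 active means inhibition of at least 50% in every replicate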
# PfHsp90 yeast 2 – reduces growth (ATP signal) of yeast expressing P. falciparum Hsp90; S. cerevisiae expressing PfHsp90, BacTiter-Glo ATP, 48 h; yeast lacking PDR1 and PDR3 efflux regulators; inhibition, % at 9.4 µM; 0.32% of 310,000 active;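 active means every replicate shows inhibition above about 80%, whatever the replicate mean, limit read from the data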;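 further: 0% = DMSO neutral controls and 100% = 20 µM radicicol positive controls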
# Arr AP2 CP1 – human beta-arrestin and AP2 interaction inhibition, cherry pick; shares compounds with Arr AP2 block; GST-AP2 beads, FITC arrestin peptide binding, flow cytometry; GST-fused beta2-adaptin appendage, R879A mutant; inhibition, % at 10 µM; 2% of 1,300 active;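 active means inhibition above a set limit, roughly 3 SD of non-fluorescent compound noise, cut at about 38% in these data; inactive means inhibition at or below that limit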;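 further: loss of bead fluorescence from 50 nM FITC arrestin peptide bound to appendage; 0% = negative control wells and 100% = excess unlabelled arrestin peptide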
# Target sequence (P63010 whole entry, looked up, the tested form may be a part, one chain of several): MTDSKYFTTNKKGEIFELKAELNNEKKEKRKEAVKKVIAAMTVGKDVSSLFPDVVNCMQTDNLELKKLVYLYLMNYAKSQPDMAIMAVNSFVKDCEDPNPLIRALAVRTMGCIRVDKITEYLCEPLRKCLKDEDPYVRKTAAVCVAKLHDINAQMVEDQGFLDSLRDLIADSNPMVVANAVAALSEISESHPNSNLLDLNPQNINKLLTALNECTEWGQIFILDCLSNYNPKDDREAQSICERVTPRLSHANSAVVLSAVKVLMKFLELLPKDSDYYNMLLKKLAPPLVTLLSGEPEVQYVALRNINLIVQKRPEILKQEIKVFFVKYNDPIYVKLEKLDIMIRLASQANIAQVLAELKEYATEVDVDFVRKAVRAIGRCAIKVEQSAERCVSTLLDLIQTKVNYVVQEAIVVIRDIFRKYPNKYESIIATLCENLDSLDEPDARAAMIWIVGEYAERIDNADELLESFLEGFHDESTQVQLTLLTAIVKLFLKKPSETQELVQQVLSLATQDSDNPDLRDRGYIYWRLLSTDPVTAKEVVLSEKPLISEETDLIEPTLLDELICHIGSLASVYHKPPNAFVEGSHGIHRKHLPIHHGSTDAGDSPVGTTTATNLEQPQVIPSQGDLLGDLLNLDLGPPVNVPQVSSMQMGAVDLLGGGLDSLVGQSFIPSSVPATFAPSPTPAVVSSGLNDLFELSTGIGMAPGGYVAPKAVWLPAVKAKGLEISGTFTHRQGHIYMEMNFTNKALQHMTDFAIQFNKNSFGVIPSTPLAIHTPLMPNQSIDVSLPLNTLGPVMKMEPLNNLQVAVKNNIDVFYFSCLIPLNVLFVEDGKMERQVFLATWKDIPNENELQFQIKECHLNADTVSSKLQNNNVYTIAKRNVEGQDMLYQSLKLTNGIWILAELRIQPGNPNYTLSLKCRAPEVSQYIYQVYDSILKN
# GST GSH counter – disrupts GST binding to glutathione beads, arrestin-AP2 artifact | shares compounds with Arr AP2 block | GST-fluorescein binding to GSH beads, fluorescence, counter-screen | inhibition, % at 10 µM | 2% of 1,300 active;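 active means inhibition above 50%, about 3 SD of the inhibition seen with non-fluorescent compounds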;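 further: fluorescein maleimide labelled GST captured on 4 micron glutathione beads; higher means more loss of bead fluorescence from quenching or blocked binding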
# * marks the source's active call; other numbers are inactive results; u = inconclusive; x = no result given; [ ] = remark or other dose.
SMILES,Glyco luc inh,Arr AP2 block,HIV Env fusion,PAX8 reporter,Rtt109 Vps75,PfHsp90 yeast 2,Arr AP2 CP1,GST GSH counter
COc1ccc(OCC(=O)Nc2cc3oc4ccccc4c3cc2OC)cc1,-5.1,28.0,x,x,-0.9,-61.8,1.2,19.0
COc1ccc(C(C)NC(=O)c2ccc([N+](=O)[O-])cc2)cc1OC (stereo not drawn),-0.5,2.5,x,25.8,0.1,0.2,x,x
c1ccn2cc(-c3ccc4c(c3)OCCO4)nc2c1,-17.2,58.2*,31.4,55.9,5.8,40.0,-4.6,-3.8
COc1ccc(CC(N)c2csc(NC(=O)Nc3cccc(C(F)(F)F)c3)n2)cc1 (stereo not drawn),-2.1,x,u,-2.9,x,x,x,x
Cc1ccc(NC(=O)COC(=O)C2CSC3(C)CCC(=O)N23)c(C)c1 (stereo not drawn),-0.3,68.8*,x,-11.8,23.3,-1.3,-8.2,-3.0
C[C@@H]1CN([C@H](C)CO)C(=O)c2cc(NC(=O)c3ccccc3)ccc2O[C@@H](C)CCCCO[C@H]1CN(C)S(C)(=O)=O,x,x,-6.0[16.7 µM],-13.1,x,x,x,x
C[C@H](CO)N1C[C@H](C)[C@H](CN(C)S(=O)(=O)c2cn(C)cn2)Oc2ncc(C3=CCCC3)cc2C1=O,x,x,-12.0[16.7 µM],-11.4,x,x,x,x
CC(=O)Nc1ccc(NC(=O)C(C)OC(=O)c2ccc3[nH]c(C)c(C)c3c2)cc1 (stereo not drawn),-3.0,57.0*,18.9,11.4,6.9,x,-6.7,-5.8
CCOC(=O)C1CCN(C(=O)COC(=O)c2cc([N+](=O)[O-])ccc2N2CCOCC2)CC1,-0.6,-7.4,0.6,-14.4,-1.7,-11.0,x,x
CS(=O)(=O)N1CCN(C(=O)c2cc(-c3cccnc3)nc3ccc(Br)cc23)CC1,0.1,64.4*,5.4,7.8,4.5,14.9,-15.3,-6.4
COc1ccc(C(=O)N(C)Cc2ccc(C)o2)cc1OC1CCN(C(C)=O)CC1,2.9,61.1*,27.8,-5.2,2.6,13.8,0.0,-5.4
C[C@@H]1CN([C@@H](C)CO)C(=O)c2cc(NC(=O)C3CCCCC3)ccc2O[C@@H](C)CCCCO[C@@H]1CN(C)C(=O)Cc1ccccc1,x,x,-18.1[16.7 µM],9.9,x,x,x,x
CCOc1ccc(/C=N/NC(=O)C(=O)NCc2ccco2)cc1,4.4,101.8*,x,31.3,6.6,13.2,6.8,17.3
CC12CCC(=O)N1C(C(=O)OCC(=O)Nc1ccc(C(F)(F)F)cc1)CS2 (stereo not drawn),-0.5,10.0,-3.7,12.1,-13.1,41.9,-4.5,-5.8
Cc1cc(/C=C2/NC(=O)N(Cc3ccccc3F)C2=O)c(C)n1-c1ccccn1,-4.1,87.7*,-20.0,12.7,-0.5,-3.7,-7.5,72.2*
C[C@@H]1CN([C@@H](C)CO)C(=O)c2ccccc2-c2ccccc2CO[C@H]1CN(C)C(=O)N[C@H](C)c1ccccc1,x,x,-9.6[16.7 µM],5.1,x,x,x,x
O=C(C[C@H]1CC[C@H]2[C@@H](COC[C@H](O)CN2Cc2cc(F)ccc2F)O1)NCc1ccc(Cl)cc1,x,x,21.3[16.7 µM],14.4,x,x,x,x
Cc1ccc2[nH]c(=O)c3cc(C(=O)N(C)c4ccc(C)c(C)c4)sc3c2c1,3.1,58.5*,-12.4,11.5,13.7,9.2,12.2,-5.7
Cc1noc(C)c1S(=O)(=O)Nc1ccc2c(c1)CC(=O)N([C@H](C)CO)C[C@H](C)[C@@H](CN(C)C(=O)Nc1ccc(F)cc1)O2,x,x,-4.5[16.7 µM],0.6,x,x,x,x
CCC(C(=O)Nc1ccc2c(c1)OCCO2)n1c(=O)[nH]c2ccccc2c1=O (stereo not drawn),-2.8,21.2,7.8,-3.7,0.3,-3.1,-2.9,-2.4
CCN1C(=O)[C@H]2[C@H]3CN=C(SCc4ccccc4)N3[C@@](C)(C(=O)OC)[C@H]2C1=O,0.8,0.8,-17.8,-9.2,1.5,-15.1,x,x
Clc1nssc1=Nc1ccccc1,2.7,28.7,x,x,1.8,x,x,x
O=C(CCCn1c(=O)[nH]c2ccccc2c1=O)Nc1ccc(F)cc1,-0.4,57.4*,-20.6,6.6,-0.9,-7.6,-8.8,-10.1
COC(c1ccccc1)c1nnc(CCC(=O)N2CCN(C3CCCC3)CC2)o1 (stereo not drawn),-0.5,68.6*,7.0,-6.6,9.3,3.5,17.1,-7.6
O=C(Nc1ccccc1)Nc1cnccn1,2.9,40.1,8.6,-4.3,1.0,18.3,-4.8,-6.9
SMILES,Glyco luc inh,Arr AP2 block,HIV Env fusion,PAX8 reporter,Rtt109 Vps75,PfHsp90 yeast 2,Arr AP2 CP1,GST GSH counter
CCN(CC)c1ccc(Nc2nc(N3CCOCC3)c3ccccc3n2)cc1,-1.7,59.1*,56.8*,11.9,15.3,-11.0,13.0,11.2
CC1CCCN(CCCNC(=O)c2ccc3c(c2)N(Cc2ccccc2F)C(=O)c2ccccc2S3(=O)=O)C1 (stereo not drawn),-1.8,58.9*,0.1,21.8,-1.9,-9.1,19.5,-14.0
Cc1ccc(-c2cc(C(F)F)n3ncc(C(=O)N4CCCc5ccccc54)c3n2)cc1,0.7,-4.0,-11.4,-16.5,-12.4,-0.4,-2.3,-2.1
Cc1cccc2cc(/C=C3\N=C(c4ccccc4)OC3=O)c(N3CCOCC3)nc12,1.4,67.3*,-34.1,x,-5.4,-11.7,13.7,22.8
C[C@@H]1CN([C@H](C)CO)C(=O)c2cc(NC(=O)Nc3ccccc3)ccc2O[C@H]1CN(C)Cc1ccc(Oc2ccccc2)cc1,x,x,10.2[16.7 µM],4.6,x,x,x,x
Cn1c(=O)n(C)c2cc(N3CCOCC3)c(NC(=O)c3ccc(F)cc3)cc21,0.5,41.4,2.6,-2.9,-9.4,3.4,18.8,14.5
CO[C@@H]1CN(C)C(=O)c2ccc(NC(=O)c3ccccc3)cc2OC[C@@H](C)N(CC2CC2)C[C@H]1C,x,x,-10.5[16.7 µM],x,x,x,x,x
CCC(=O)N1[C@@H]2Cn3c(ccc(-c4cncnc4)c3=O)[C@H]1[C@@H](C(=O)N1CCc3ccccc3C1)[C@@H]2CO,x,x,x,-14.7,x,x,x,x
C[C@@H]1CN([C@H](C)CO)C(=O)c2cc(C#Cc3ccccc3F)cnc2O[C@H]1CN(C)S(=O)(=O)c1ccccc1F,x,x,32.1[16.7 µM],x,x,x,x,x
CCOc1cccc(-c2cc(=O)[nH][nH]2)c1,-0.9,73.6*,x,x,1.6,-18.5,-4.0,-4.6
CC(C)Cn1c(N)c(C(=O)COC(=O)c2ccc(Cl)cc2)c(=O)n(C)c1=O,0.8,-10.6,0.4,6.1,8.9,x,x,x
COc1ccc(S(=O)(=O)Nc2ccc3c(c2)C(=O)N([C@@H](C)CO)C[C@H](C)[C@H](CN(C)C(=O)NC2CCCCC2)OCCCC[C@@H](C)O3)cc1,x,x,-61.4[16.7 µM],-8.4,x,x,x,x
CC(=O)c1ccccc1NC(=O)c1cc(S(=O)(=O)N2CCOCC2)ccc1N1CCCC1,4.6,-0.9,11.0,-3.1,-0.1,-3.1,1.4,-7.1
C[C@H](CO)N1C[C@H](C)[C@H](CN(C)S(=O)(=O)c2ccc(F)cc2)Oc2ccc(NC(=O)Nc3cccc4ccccc34)cc2C1=O,x,x,36.4[16.7 µM],22.2,x,x,x,x
CC(=O)NCC1CCCN(c2nc3nonc3nc2N(C)Cc2ccccc2)C1 (stereo not drawn),3.4,59.3*,5.6,-9.3,9.4,x,-17.2,-6.0
O=C(Nc1ccccc1)c1ccc(-c2ccc(F)cc2)s1,-4.8,55.0*,-191.6,-43.9,-0.4,1.5,9.8,-7.6
